Consider 1 molecule from ChEMBL document CHEMBL3792296, “Synthesis and antiproliferative activity of 9-benzylamino-6-chloro-2-methoxy-acridine derivatives as potent DNA-binding ligands and topoisomerase II inhibitors” (Eur J Med Chem, 2016).

Active and inactive are the calls of the source. The rule behind the calls is not given here.

In one experiment the test system is HeLa. Description: Antiproliferative activity against human HeLa cells after 48 hrs by MTT assay. The format is functional, cell-based. The procedure, abridged:
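MTT assay: cells seeded at 4-8 × 10³ per well, incubated overnight at 37 °C in 5% CO₂, then given fresh medium with graded compound concentrations or equal DMSO for 48 h. MTT (5 mg/mL solution) added for a further 4 h, formazan dissolved in DMSO, absorbance read at 490 nm. Six cancer cell lines tested.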
On the technique in general: Tetrazolium dyes change colour on reduction, which living cells bring about.

In experiment [1] the target is T1, DNA topoisomerase 1 (Homo sapiens) (UniProt P11387).
T1 sequence (whole entry): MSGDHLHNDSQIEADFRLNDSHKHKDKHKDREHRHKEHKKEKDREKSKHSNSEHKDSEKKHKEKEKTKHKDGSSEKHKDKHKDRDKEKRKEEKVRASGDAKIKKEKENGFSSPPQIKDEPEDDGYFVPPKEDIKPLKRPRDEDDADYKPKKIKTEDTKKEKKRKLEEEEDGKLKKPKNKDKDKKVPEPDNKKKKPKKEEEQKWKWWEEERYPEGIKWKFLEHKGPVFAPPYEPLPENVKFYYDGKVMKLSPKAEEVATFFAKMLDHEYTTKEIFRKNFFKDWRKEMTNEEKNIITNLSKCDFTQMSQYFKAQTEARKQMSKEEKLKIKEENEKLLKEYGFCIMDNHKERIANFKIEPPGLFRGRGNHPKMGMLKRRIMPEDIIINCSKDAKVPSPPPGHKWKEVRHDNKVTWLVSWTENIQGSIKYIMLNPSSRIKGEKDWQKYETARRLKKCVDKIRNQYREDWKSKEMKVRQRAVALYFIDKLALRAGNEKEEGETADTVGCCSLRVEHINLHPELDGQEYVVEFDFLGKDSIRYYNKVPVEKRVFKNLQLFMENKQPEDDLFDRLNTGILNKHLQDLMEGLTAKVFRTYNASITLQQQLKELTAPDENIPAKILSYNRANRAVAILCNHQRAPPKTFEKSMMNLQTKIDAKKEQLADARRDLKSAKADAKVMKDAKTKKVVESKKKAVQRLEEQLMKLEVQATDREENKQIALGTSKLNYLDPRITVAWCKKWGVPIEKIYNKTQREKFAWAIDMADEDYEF
Put plainly: Inhibition of human topoisomerase 1 assessed as reduction in enzyme-mediated relaxation of supercoiled pBR322 DNA at 50 to 100 uM after 10 to 15 mins by agarose gel electrophoresis. Summed up: (§1)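 Relaxation of 500 ng supercoiled pBR322 by 1 unit human Topo I or Topo IIα, with or without compound, in 20 µL reaction buffer at 37 °C for 10-15 min. Reactions stopped with loading buffer, run on 0.8% agarose in TAE at 80 V for 30 min. Gels stained with ethidium bromide 2.5 µg/mL and viewed under UV.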

The target of experiment [2] is DNA topoisomerase 2-alpha (Homo sapiens) (UniProt P11388). Description: Inhibition of human recombinant topoisomerase 2-alpha expressed in Escherichia coli assessed as reduction in enzyme-mediated relaxation of supercoiled pBR322 DNA at 100 uM after 10 to 15 mins by agarose gel electrophoresis. The procedure, abridged:
as §1

Experiment [3] shares this target. Put plainly: Inhibition of human recombinant topoisomerase 2-alpha expressed in Escherichia coli assessed as reduction in enzyme-mediated relaxation of supercoiled pBR322 DNA at 10 to 50 uM after 10 to 15 mins by agarose gel electrophoresis. The procedure, abridged: as §1
The next experiment relates to Calf thymus DNA. Description: Binding affinity to calf thymus DNA at 10 uM spectrofluorimetric analysis. The format is nucleic-acid assay. The conditions noted are these: Bos taurus. The procedure, abridged: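 Compound at 10 µM final in 10 mM Tris-HCl, pH 7.4, titrated with ctDNA at 0-64 µM final. Emission recorded 420-750 nm with excitation at 400 nm using a xenon arc lamp source. Quenching constant K derived by Stern-Volmer fit, F₀/F = 1 + K[Q], where [Q] is the DNA concentration.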

In experiment [4] the test system is A549. Put plainly: Induction of apoptosis in human A549 cells assessed as early apoptotic cells at 5 uM after 48 hrs by Annexin V-FITC/propidium iodide staining based FACS analysis (reference value: 0.94%). The format is functional. The procedure, abridged: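 A549 cells seeded at 2 × 10⁵ per well, incubated overnight, then treated at 0, 5 or 10 µM. The legend gives 36 or 48 h; the methods section states 24 h. Annexin V-FITC/PI kit staining followed by flow cytometry. Early and late apoptotic cells expressed as cumulative percentage relative to control.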
Background: In flow cytometry, cells or beads pass a laser one at a time.

The test system of experiment [5] is A549. Description: Cell cycle arrest in human A549 cells assessed as accumulation at S phase at 5 uM after 36 hrs by propidium iodide staining based flow cytometry (reference value: 30.73%). Format: functional.
Experiment [6] concerns A549. Description: Cell cycle arrest in human A549 cells assessed as accumulation at G2/M phase at 0.5 uM after 36 hrs by propidium iodide staining based flow cytometry (reference value: 7.62%). Format: functional.
Experiment [7] concerns A549. Description: Cell cycle arrest in human A549 cells assessed as accumulation at G2/M phase at 1 uM after 36 hrs by propidium iodide staining based flow cytometry (reference value: 7.62%). The format is functional.

Chain of DNA topoisomerase 2-alpha (Homo sapiens) (P11388 whole entry): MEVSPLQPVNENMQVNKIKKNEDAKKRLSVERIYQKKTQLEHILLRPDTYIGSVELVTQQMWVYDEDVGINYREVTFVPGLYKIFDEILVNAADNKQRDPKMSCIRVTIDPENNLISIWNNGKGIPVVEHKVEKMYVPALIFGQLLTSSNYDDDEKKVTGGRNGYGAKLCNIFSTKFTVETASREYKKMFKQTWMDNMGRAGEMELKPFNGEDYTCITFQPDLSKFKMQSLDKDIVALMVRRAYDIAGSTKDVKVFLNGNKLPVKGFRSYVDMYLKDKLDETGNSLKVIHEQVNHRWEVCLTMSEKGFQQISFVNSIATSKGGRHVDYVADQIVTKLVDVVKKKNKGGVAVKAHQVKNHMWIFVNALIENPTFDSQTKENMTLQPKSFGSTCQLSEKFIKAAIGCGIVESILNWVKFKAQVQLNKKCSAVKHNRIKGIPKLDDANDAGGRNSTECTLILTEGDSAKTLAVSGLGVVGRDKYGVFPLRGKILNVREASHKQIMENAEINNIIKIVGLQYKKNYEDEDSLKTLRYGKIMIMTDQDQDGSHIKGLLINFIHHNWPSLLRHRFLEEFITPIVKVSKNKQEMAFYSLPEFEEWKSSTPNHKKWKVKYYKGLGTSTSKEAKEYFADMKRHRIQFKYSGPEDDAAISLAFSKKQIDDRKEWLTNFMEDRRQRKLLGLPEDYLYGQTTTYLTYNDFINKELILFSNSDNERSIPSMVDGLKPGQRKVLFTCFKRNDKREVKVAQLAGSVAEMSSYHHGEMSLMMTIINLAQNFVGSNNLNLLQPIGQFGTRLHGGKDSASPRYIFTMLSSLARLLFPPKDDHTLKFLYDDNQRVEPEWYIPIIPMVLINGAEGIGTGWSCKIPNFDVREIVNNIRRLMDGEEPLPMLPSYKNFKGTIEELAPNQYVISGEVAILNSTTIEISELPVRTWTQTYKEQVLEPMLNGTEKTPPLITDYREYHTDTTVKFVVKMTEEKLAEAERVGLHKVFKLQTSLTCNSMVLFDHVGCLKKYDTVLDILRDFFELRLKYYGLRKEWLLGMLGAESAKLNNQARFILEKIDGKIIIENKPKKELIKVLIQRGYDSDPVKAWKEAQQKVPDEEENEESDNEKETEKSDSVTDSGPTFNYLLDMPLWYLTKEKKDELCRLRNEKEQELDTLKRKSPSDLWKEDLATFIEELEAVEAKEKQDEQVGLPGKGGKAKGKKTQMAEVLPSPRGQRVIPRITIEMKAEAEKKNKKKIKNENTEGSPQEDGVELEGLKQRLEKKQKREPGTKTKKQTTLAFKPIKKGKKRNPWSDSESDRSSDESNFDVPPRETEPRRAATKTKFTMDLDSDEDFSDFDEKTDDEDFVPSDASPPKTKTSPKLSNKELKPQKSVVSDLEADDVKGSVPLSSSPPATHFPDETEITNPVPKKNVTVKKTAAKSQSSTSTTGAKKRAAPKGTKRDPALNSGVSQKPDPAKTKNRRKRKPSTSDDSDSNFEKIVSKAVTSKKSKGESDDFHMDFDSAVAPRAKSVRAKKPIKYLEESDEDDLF

By IC50 is commonly meant the concentration that inhibits the measured activity by half. A high value points to weaker potency in that assay. Molecule `COc1ccc(CNc2c3ccc(Cl)cc3nc3ccc(OC)cc23)cc1` had an IC50 in the experiment on HeLa of 1700 nM. The inhibition entry in experiment [1], in experiment [2] and in [3] was “Active” throughout. Further, the KSV with Calf thymus DNA came out at 1.02 ×10⁵ /M. The Activity came to 4.23% with A549 [4], 21.45% in the experiment on A549 [5], 8.12% in the experiment on A549 [6] and 9.62% in the experiment with A549 [7].
